Experimental findings from ChEMBL document CHEMBL1157689, “Synthesis and anti-HIV evaluation of water-soluble calixarene-based bithiazolyl podands” (Bioorg Med Chem, 2010) are described below.

The nature of data set [1]: Cytotoxicity against human CEM-SS cells by MTT assay. The data set is classed as cell-based. Put shortly: (§1)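 Uninfected CEM-SS, MT4 or PBMC cells exposed to compound, up to 100 μM for most compounds. CC50 is the concentration causing 50% death of uninfected cells. Values are averages of at least two or three separate experiments.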
Background: Formazan colour is commonly taken as a measure of viable cells.

The test system of data set [2] is Human immunodeficiency virus 1. Briefly: Antiviral activity against HIV1 LAI infected in human CEM-SS cells assessed as inhibition of viral replication by reverse transcriptase activity measurement. Conditions: Human immunodeficiency virus 1, LAI.
A short description of data set [3]: Cytotoxicity against human PBMC by MTT assay. It is filed as cell-based. The essentials: as §1
The nature of data set [4]: Selectivity index, ratio of CC50 for human MT4 cells to IC50 for HIV1 3B infected in human MT4 cells. The data set is classed as functional. The essentials: (§2)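 Selectivity index calculated as CC50/IC50 for each cell system: CEM-SS/HIV-1 LAI, MT4/HIV-1 IIIB, PBMC/HIV-1 Bal.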
The nature of data set [5]: Cytotoxicity against human MT4 cells by MTT assay. The data set is classed as cell-based. The essentials: as §1
Data set [6] in a line: Selectivity index, ratio of CC50 for human CEM-SS cells to IC50 for HIV1 LAI infected in human CEM-SS cells. It is filed as functional. The essentials:
as §2

Data set [7] in a line: Selectivity index, ratio of CC50 for human PBMC to IC50 for HIV1 BaL infected in human PBMC. The data set is classed as functional. Put shortly:
as §2

The test system of data set [8] is Human immunodeficiency virus 1. Briefly: Antiviral activity against HIV1 3B infected in human MT4 cells assessed as protection from virus-induced cytopathogenicity by MTT assay. It is filed as functional, organism-based. To be noted: Human immunodeficiency virus 1, 3B. Put shortly: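 HIV-1 IIIB replication in MT4 cells followed by virus-induced cytopathogenic effect. IC50 is the concentration protecting 50% of infected cells against cytopathogenicity. Values are averages of at least two or three separate experiments.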
In general terms: Protection from cytopathic effect is a common read-out in antiviral testing.

Data set [9] deals with Human immunodeficiency virus 1. Briefly: Antiviral activity against HIV1 BaL infected in human PBMC assessed as inhibition of viral replication by reverse transcriptase activity measurement. Conditions: Human immunodeficiency virus 1, BaL.

Each structure is given as a SMILES string.

Broadly, the CC50 is the concentration at which the toxic effect on the cells reaches its halfway point. The term IC50 denotes the concentration that gives 50% inhibition. For `O=S(=O)([O-])c1cc2c(O)c(c1)Cc1cc(S(=O)(=O)[O-])cc(c1O)Cc1cc(S(=O)(=O)[O-])cc(c1O)Cc1cc(S(=O)(=O)[O-])cc(c1O)C2.[Na+].[Na+].[Na+].[Na+]`, the CC50 in data set [1], in [3] and in data set [5] was more than 100 µM throughout. Besides, the results for the IC50 in [2], in data set [8] and in [9] were 86 µM, 38 µM and 45 µM, respectively. In addition, the “Ratio CC50/IC50” value in data set [4] is on record as more than 2.6; in data set [6] it was more than 1.2; in data set [7], more than 2.
`Cc1cn([C@H]2C[C@H](N=[N+]=[N-])[C@@H](CO)O2)c(=O)[nH]c1=O` [ZIDOVUDINE]: the CC50 in [1] is more than 100 µM; in [3], 75 µM; in data set [5], more than 100 µM. The IC50 came to 0.0051 µM in data set [2] and 0.0077 µM in [9].
Consider `O=P([O-])(O)Cc1cc2c(O)c(c1)Cc1cc(CP(=O)([O-])O)cc(c1O)Cc1cc(CP(=O)([O-])O)cc(c1O)Cc1cc(CP(=O)([O-])O)cc(c1O)C2.[Na+].[Na+].[Na+].[Na+]`, for which the CC50 in [1] was more than 100 µM; in [3], 78 µM; in data set [5] it was more than 100 µM. Besides, the figures for the IC50 in [2], in data set [8] and in [9] were more than 100 µM, more than 100 µM and 70 µM, respectively. In data set [7], the “Ratio CC50/IC50” value is recorded as more than 1.
In the case of `O=C([O-])Cc1cc2c(O)c(c1)Cc1cc(CC(=O)[O-])cc(c1O)Cc1cc(CC(=O)[O-])cc(c1O)Cc1cc(CC(=O)[O-])cc(c1O)C2.[Na+].[Na+].[Na+].[Na+]`, the values for the 50% cytotoxic concentration (CC50) in data set [1], in data set [3] and in data set [5] were more than 100 µM, 100 µM and more than 100 µM, respectively. Further, the IC50 in [2] is 81 µM; in data set [8], 44 µM; in data set [9], 9.5 µM. Also, the “Ratio CC50/IC50” value in [4] is recorded as more than 2.3; in data set [6], more than 1.2; in [7], 10.5.
As for `Cc1csc(-c2nc(COc3c4cc(CC(=O)[O-])cc3Cc3cc(CC(=O)[O-])cc(c3O)Cc3cc(CC(=O)[O-])cc(c3OCc3csc(-c5nc(C)cs5)n3)Cc3cc(CC(=O)[O-])cc(c3O)C4)cs2)n1.[Na+].[Na+].[Na+].[Na+]`, the cytotoxic concentration (CC50) in [1] was more than 1000 µM; in data set [3] it was 230 µM; in data set [5], more than 1000 µM. Moreover, the values for the IC50 in data set [2], in data set [8] and in data set [9] were 28 µM, 16.5 µM and 27.7 µM, respectively. Also, the “Ratio CC50/IC50” value is more than 60 in data set [4], more than 36 in data set [6] and 8.3 in [7].
As to `Cc1nc(-c2nc(COc3c4cc(CC(=O)[O-])cc3Cc3cc(CC(=O)[O-])cc(c3O)Cc3cc(CC(=O)[O-])cc(c3OCc3nc(-c5nc(C)c(C(=O)[O-])s5)sc3C(=O)[O-])Cc3cc(CC(=O)[O-])cc(c3O)C4)c(C(=O)[O-])s2)sc1C(=O)[O-].[Na+].[Na+].[Na+].[Na+].[Na+].[Na+].[Na+].[Na+]`, the results for the CC50 in data set [1], in [3] and in [5] were more than 100 µM, 37 µM and more than 100 µM, respectively. The values for the IC50 in data set [2], in data set [8] and in data set [9] were 5.3 µM, 14 µM and more than 37 µM, respectively. Besides, the “Ratio CC50/IC50” value in data set [4] was more than 7; in data set [6] it was more than 26; in data set [7], less than 1.
With `Cc1csc(-c2nc(COc3c4cc(CP(=O)([O-])O)cc3Cc3cc(CP(=O)([O-])O)cc(c3O)Cc3cc(CP(=O)([O-])O)cc(c3OCc3csc(-c5nc(C)cs5)n3)Cc3cc(CP(=O)([O-])O)cc(c3O)C4)cs2)n1.[Na+].[Na+].[Na+].[Na+]`, the CC50 in data set [1] was more than 100 µM; in data set [3], 92 µM; in data set [5] it was more than 100 µM. The figures for the IC50 in data set [2], in data set [8] and in data set [9] were 15 µM, 14 µM and 57 µM, respectively. Moreover, the “Ratio CC50/IC50” value in data set [4] is more than 7; in data set [6] it was more than 6; in data set [7] it was more than 1.7.
